Test results: ChEMBL document CHEMBL5647697, “Akt inhibition synergizes with polycomb repressive complex 2 inhibition in the treatment of multiple myeloma” (2019)
The source made the active and inactive calls. The calls are words filed in the database; no cut-off is given here.

Experiments:
[1] = test system: NCI-H929; assay: Upregulation of FOXO3 in human NCI-H929 cells assessed as enhanced nuclear accumulation at 0.5 micromol/L after 24 hrs by immunofluorescence staining; assay type: functional, cell-based; settings: dose 0.5 µmol/L
Summary of the method: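 MM.1S and H929 cells were treated with or without 0.5 μmol/L TAS-117 for 24 h. Cells were immunostained with anti-FOXO3. Jurkat cells served as positive control and cells without primary antibody as negative control. Read-out was the average fluorescence intensity of the nuclear FOXO3 fraction versus untreated cells.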

[2] = test system: OPM-2; assay: Synergistic activity against human OPM-2 cells assessed as combination index preincubated in presence of 5 uM UNC1999 for 72 hrs followed by compound addition at 1.25 uM incubated for 48 hrs by MTT assay; assay type: functional
[3] = test system: NCI-H929; assay: Synergistic activity against human NCI-H929 cells assessed as combination index preincubated in presence of 2.5 uM UNC1999 […] at 0.5 uM incubated for 48 hrs by […]; assay type: functional
Summary of the method: (§1)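 Cells were exposed to the EZH2/EZH1 inhibitor (UNC1999 or GSK126) for 72 h in total, with the Akt inhibitor added for the last 48 h. Viability was read by MTS assay relative to untreated control cells, in triplicate. The combination index for each dose pair came from isobologram analysis.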

[4] = test system: NCI-H929; assay: Synergistic activity against human NCI-H929 cells assessed as combination index […] in presence of 2.5 uM UNC1999 […] at 0.125 uM incubated for 48 hrs by […]; assay type: functional; summary of the method: as §1
[5] = test system: MM1.S; assay: Synergistic activity against human MM.1S cells assessed as combination index […] in presence of 2.5 uM UNC1999 […] […] compound addition at 0.125 uM incubated for 48 hrs by MTT assay; assay type: functional; summary of the method: as §1
[6] = test system: NCI-H929; assay: Induction of apoptosis in human NCI-H929 cells assessed as live cells at 2 micromol/L incubated for 12 hrs by annexin V/PI staining based flow cytometry (reference value: 95.6%); assay type: functional; settings: dose 2 µmol/L, at 2 µM
[7] = test system: MM1.S; assay: Upregulation of FOXO4 […] expression in human MM1.S cells assessed as enhanced nuclear accumulation at 1 micromol/L after 24 hrs by immunofluorescence staining; assay type: functional, cell-based; settings: dose 1.0 µmol/L

SMILES: C[C@]1(O)C[C@@](N)(c2ccc(-c3nc4n(c3-c3ccccc3)COc3ccncc3-4)cc2)C1 [PIFUSERTIB]
- Activity [1]: Active
- CI [2]: 5.25
- CI [3]: 0.807
- CI [4]: 0.783
- CI [5]: 0.217
- Activity [6]: 91.7%
- Activity [7]: Active
